Test results reported in PMC13077713 (Journal of medicinal chemistry, 2025).
Several values for one entry are separate records, joined by “and”; a condition that tells them apart may be missing. Identical values can stand only once.

Columns and labels:
[1] = molecular target: T1, Cp149 dimers (Hepatitis B virus genotype D subtype ayw, UniProt P03146); assay: Static SAXS of Cp149 capsid assembly in the presence of CAM; format: biochemical, Hepatitis B virus (HBV); details: ρ = 3, undiluted sample, 30 μM dimers; 1.54 cm^−1 without CAM
T1 sequence (P03146 1-149): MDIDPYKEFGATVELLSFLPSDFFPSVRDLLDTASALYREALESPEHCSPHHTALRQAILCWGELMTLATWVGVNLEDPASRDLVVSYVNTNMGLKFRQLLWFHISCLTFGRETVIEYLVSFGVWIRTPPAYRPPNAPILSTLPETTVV

[2] = tested on: HBV-infected HepG2-NTCP cells; format: cell-based; details: post-infection treatment
[3] = tested on: African green monkey kidney (Vero) cells; assay: Cytotoxicity, CellTiter 96 cell proliferation assay, Vero cells; format: cell-based; details: read-out: Cytotoxicity, CC50 Vero; Vero cells
[4] = molecular target: preassembled HBV capsids (Cp149 protein) (Hepatitis B virus genotype D subtype ayw, UniProt P03146); details: 20 μM CAM
Chain of preassembled HBV capsids (Cp149 protein) (P03146 1-149): as above

[5] = molecular target: T1, Cp149 dimers
[6] = tested on: HBc in HepAD38 cells; assay: Confocal microscopy, nucleo-cytoplasmic distribution of HBc in HepAD38 cells; format: cell-based, Hepatitis B virus (HBV); details: increasing concentration, 72 h
[7] = tested on: human hepatocellular carcinoma (HepG2) cells; assay: Cytotoxicity, CellTiter 96 cell proliferation assay, HepG2 cells; format: cell-based; details: read-out: Cytotoxicity, CC50 HepG2; HepG2 cells
[8] = tested on: HBV DNA production in HepAD38 cells; assay: Anti-HBV activity; format: cell-based, Hepatitis B virus (HBV)
[9] = molecular target: T1, Cp149 dimers; assay: Cryo-electron microscopy classification of Cp149 capsids assembled with CAM; format: biochemical, Hepatitis B virus (HBV); details: 90 μM, 30 μM subunits
Summary of the method: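 Cp149 was expressed in E. coli BL21 and purified as capsids. These were dissociated with 3 M urea and taken to subunits by SEC. Assembly was triggered manually by mixing 30 μM (1 mg/ml) dimers in 1 mM DTT, 20 mM Tris-HCl pH 7.5 with 200 mM ammonium acetate, with or without 90 μM CAM (ρ = 3). Samples were concentrated 11-fold, imaged by cryo-EM, and particles 2D-classified.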

[10] = tested on: human T lymphoblast (CEM) cells; assay: Cytotoxicity, CellTiter 96 cell proliferation assay, CEM cells; format: cell-based; details: read-out: Cytotoxicity, CC50 CEM; CEM cells
[11] = tested on: HBV-infected HepG2-NTCP cells; format: cell-based
[12] = tested on: human peripheral blood mononuclear (PBM) cells; assay: Cytotoxicity, CellTiter 96 cell proliferation assay, PBM cells; format: cell-based; details: read-out: Cytotoxicity, CC50 PBM; PBM cells

Compound: Cc1c(C(=O)C(=O)NCc2cn(CCCCCCCCCCCCCCn3cc(CNC(=O)C(=O)c4c(C)c(C(=O)Nc5ccc(F)c(F)c5)n(C)c4C)nn3)nn2)c(C)n(C)c1C(=O)Nc1ccc(F)c(F)c1 [Compound 6e, 4,4’-(2,2’-(((Tetradecane-1,14-diylbis(1H-1,2,3-triazole-1,4-diyl))bis(methylene))bis(azanediyl))bis(2-oxoacetyl))bis(N-(3,4-difluorophenyl)-1,3,5-trimethyl-1H-pyrrole-2-carboxamide)]
- SAXS intensity at zero angle I(0) [1]: 1.32 cm⁻¹
- fold more potent than GLP-26 at inhibiting HBV virion production [2]: 10 fold
- fold more potent than GLP-26 at inhibiting HBeAg biogenesis [2]: 10 fold
- CC50 [3]: > 100 µM
- Radius (DLS, table) ([4]; 7.5 μM Cp149, 30 min, 1% DMSO control 24.6 ± 3.4): 214 ± 61.3 nM
- PD (polydispersity) ([4]; 7.5 μM Cp149, 30 min, 1% DMSO control 32.3 ± 18.6): Multimodal distribution
- average particle radius (DLS, text) ([4]; 1% DMSO control 24.6 nm): 214 nm
- Associated timescale of Rgw [5]: 131 ± 21 ms
- Associated timescale of 〈N〉w [5]: 633 ± 77 ms
- Rgw (mean radius of gyration, plateau) [5]: 142 ± 0.3 Å
- Subunit binding energies −Δg [5]: 9.5 kT
- 〈N〉w∞ (mean aggregation number at equilibrium) [5]: 126 and 126 ± 3
- levels of HBc inside the nucleus [6]: clear decrease in the levels of HBc inside the nucleus
- CC50 [7]: > 100 µM
- times more potent than reference compound GLP-26 ([8]; HepAD38 EC50 vs GLP-26): 80 times
- EC50 ([8]; read-out: Anti-HBV activity EC50, HBV DNA production, HepAD38 cells): 0.0001 µM
- EC90 ([8]; read-out: Anti-HBV activity EC90, HBV DNA production, HepAD38 cells): 0.009 ± 0.0002 µM
- capsids that displayed defects (single-particle analysis) [9]: approximately 45%
- CC50 [10]: > 100 µM
- HBeAg EC50 compared to GLP-26 or GLS-4 [11]: nearly eight-fold lower
- CC50 [12]: > 100 µM
